WT yeast gro inh: growth inhibition of WT strain, primary screen, mitochondrial fusion inhibitor project, WT and mutant strains, chemical genetic; 190,000 compounds, 2.1% hits; inhibition, % at 10 µM; mitochondrial fusion phenotypic screen; in the data active = inhibition above about 58%; tested in S. cerevisiae
Diaph act CS: compounds boosting diaphorase resazurin reduction – biochemical, uHTS, resorufin fluorescence, counter-screen for diaphorase-coupled primary assays, primary screen; Diaphorase/resazurin coupled assay, 16 min; stronger effect = higher value; 1 = vehicle wells, 0 = NADH-free wells; activation factor at 20 µM; 190,000 compounds, 0.005% hits; AID 1229, 2008;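 active = diaphorase activity raised at least twofold by the compound at 20 µM; inactive = activation factor below 2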
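Assay system: Purified diaphorase enzyme from Clostridium kluyveri | Amount: Enzyme 0.07 U/mL final | Dosing: Compound 20 µM once, DMSO 1% | Timing: 16 min reaction at room temperature | Detection: Fluorescence, excitation 544 nm and emission 590 nm | Evaluation: Higher resorufin formation from activation or reduction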
ROMK primary: ROMK potassium channel modulators, primary screen, cell-based, thallium flux, MLSMR library; B-score at 10 µM; 130,000 compounds, 2% hits; Tet-inducible ROMK, thallium flux fluorescence; actives lie on both sides; AID 1918, 2009;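 active = signal ratio slope over the read window, or its plate-corrected B-score, at least 3 SD from the plate mean, either direction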;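 also: B-score of the F/F0 ratio slope over 7 to 12 s after thallium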
Target sequence (P48048 whole entry, looked up): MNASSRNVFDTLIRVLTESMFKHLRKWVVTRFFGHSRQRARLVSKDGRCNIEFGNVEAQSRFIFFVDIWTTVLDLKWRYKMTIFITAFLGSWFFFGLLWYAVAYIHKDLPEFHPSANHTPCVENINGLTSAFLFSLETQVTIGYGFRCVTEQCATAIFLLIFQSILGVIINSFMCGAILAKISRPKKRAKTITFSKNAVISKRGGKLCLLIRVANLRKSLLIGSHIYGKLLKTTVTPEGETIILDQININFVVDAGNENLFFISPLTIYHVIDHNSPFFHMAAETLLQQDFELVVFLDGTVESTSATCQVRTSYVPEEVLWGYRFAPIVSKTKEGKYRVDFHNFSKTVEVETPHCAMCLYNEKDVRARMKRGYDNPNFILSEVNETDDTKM
L major viab: Leishmania major promastigote growth inhibition, primary screen | Leishmania major promastigotes, resazurin fluorescence viability | inhibition, % at 10 µM | 200,000 compounds, 9% hits; in the data active = inhibition above about 50%;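 also: promastigotes grown with compound for 44 hours at 28 °C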
Diaph inh CS: diaphorase inhibitors and chemical oxidizers, primary screen, counter-screen for diaphorase-coupled primary assays, biochemical, uHTS, resorufin fluorescence; diaphorase resazurin-to-resorufin fluorescence, NADH, 16 min; bacterial (C. kluyveri) enzyme, not human; inhibition, % at 20 µM; 190,000 compounds, 0.69% hits;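 active = primary screen inhibition at 20 µM above a set limit, cut at about 50% in these data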
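Detection: fluorescence of resorufin formed from resazurin, Ex 544/Em 590 nm; test system: Clostridium kluyveri diaphorase enzyme; amount: 0.14 U/mL diaphorase, enzyme working solution; times: 16-min room-temperature incubation before reading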
Cl transport mod: KCC2 cotransporter modulators, thallium flux, primary screen, cell-based, HEK293 KCC2, FluoZin-2 fluorescence, MLSMR; 190,000 compounds, 2.2% hits; KCC2 cells, thallium flux FluoZin-2 fluorescence; Solute carrier family 12 member 5 (Homo sapiens), Q9H2X9; AID 1456, 2008; B-score of Tl+ flux slope (higher = more flux/activation; lower = inhibition) at 10 µM;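 active = thallium flux slope and its plate-corrected score both differing from the plate sample mean at a set confidence after two filtering rounds, in either direction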;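 also: slope of fluorescence scaled to starting intensity during 10 to 20 s after thallium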
Numbers stand for hits; i = inactive; nt = no result shown. The list is not random: actives were taken first. Their share in the collection is about 12%.

SMILES | WT yeast gro inh | Diaph act CS | ROMK primary | L major viab | Diaph inh CS | Cl transport mod
COc1ccccc1OCCn1c(CO)nc2ccccc21 | i | i | nt | i | i | nt
CCn1c2ccccc2c2nnc(SCC(=O)N(C)C3CCS(=O)(=O)C3)nc21 (stereo not given) | i | i | nt | 66.1 | i | i
CCCN(Cc1ccc(N(C)C)cc1)CC1CC1 | i | i | i | i | i | i
CCCCCCCCNC(=O)/C(C#N)=C/c1ccccc1[N+](=O)[O-] | i | i | nt | 58 | i | i
CC(=O)c1ccc(N=Nc2ccc(C)cc2)cc1 | i | i | i | i | i | i
Cc1ccc(/C=C/C(=O)N2CC(C)CC(C)C2)o1 (stereo not given) | i | i | nt | i | i | i
CCOC(=O)c1c(NC(=O)c2ccccc2C)sc2c1CC(C)(C)OC2 | i | i | i | 72 | i | i
Nn1c(Cc2cccc3ccccc23)n[nH]c1=S | i | i | nt | i | i | i
CC1=C(C#N)C(NC(=O)c2ccc(C)cc2)(C(F)(F)F)C(=O)N1 (stereo not given) | 76.7 | i | nt | i | i | nt
Cc1c(O)c2c3c(cccc3c1O)C(=O)N(c1ccccc1)C2=O | i | i | nt | i | i | i
COc1ccc(S(=O)(=O)N(C(C)=O)c2ccc(OC(C)=O)c3ccccc23)cc1[N+](=O)[O-] | i | i | nt | 100 | i | i
C=CCOc1cccc(C(=O)N2CCCC(CNS(=O)(=O)c3cccs3)C2)c1 (stereo not given) | i | i | i | i | i | i
Cc1cc(S(=O)(=O)N2CCN(c3c(C)cccc3C)CC2)ccc1F | i | i | nt | i | i | i
O=C(O)c1ccc(-c2nc(-c3ccccc3)c(-c3cccs3)[nH]2)cc1 | nt | nt | i | nt | nt | i
O=c1oc(-c2ccccc2)nc2sc3c(c12)CCC3 | i | i | i | i | i | i
O=C(NCCN1CCN(Cc2ccccc2Cl)CC1)Nc1ccccc1 | i | i | nt | 82 | i | i
COc1ccc2c(=O)c(Oc3ccc(C(=O)O)cc3)c(C(F)(F)F)oc2c1 | i | i | i | i | i | i
CC(C)(C)c1cc(NC(=O)CCl)n(-c2ccccc2)n1 | nt | nt | nt | nt | nt | i
Cc1sc2nc(C(C)C)nc(SCC(=O)NCc3ccco3)c2c1C | i | i | nt | i | i | 33
CC(=O)Nc1ccccc1-c1nc2ccc(C(=O)N3CCN(c4cc(C)ccc4C)CC3)cc2[nH]c1=O | i | i | nt | 56 | i | nt
O=C(NCCCc1nc2ccccc2[nH]1)c1ccc(F)cc1 | i | i | i | i | i | i
Cc1c(C(=O)N/N=C/c2ccc(-c3ccccc3[N+](=O)[O-])o2)sc(N)c1C#N | i | i | nt | 71 | i | i
CNc1ccc(Br)cc(C(=O)/C=C/c2ccc(Cl)cc2Cl)c1=O | i | i | i | 99 | 85 | nt
O=C(NCc1ccccn1)c1ccc(Cn2c(=S)[nH]c3ccc(Br)cc3c2=O)cc1 | i | i | i | i | i | i
C=CCc1ccc(OCCCCNC(C)CC)c(OC)c1 (stereo not given) | i | i | i | 90 | i | i
SMILES | WT yeast gro inh | Diaph act CS | ROMK primary | L major viab | Diaph inh CS | Cl transport mod
Cc1ccc(C(=O)O/N=C(\N)c2cccc([N+](=O)[O-])c2)cc1 | i | i | nt | i | i | i
COc1ccc(/C=N/NC(=O)c2nn(-c3ccccc3)c(=O)c3c(N)scc23)cc1 | i | i | nt | 83 | 57 | i
Cc1ccc(NC(=O)OCCN2CCN(Cc3ccccc3)CCC2=O)cc1 | i | i | i | 74.1 | i | i
Cc1ccc(NC(=O)COC(=O)c2ccc([N+](=O)[O-])s2)c(C)c1 | i | i | nt | i | i | i
COc1cccc(C(=O)C2CCCN(Cc3cn(C)nc3-c3ccccc3)C2)c1 (stereo not given) | i | i | i | i | i | i
CCOc1ccc(N(CC(=O)Nc2cccnc2)S(C)(=O)=O)cc1 | i | i | i | i | i | i
COc1ccc(C(=O)NC(=S)Nc2cc(C)ccn2)cc1[N+](=O)[O-] | i | i | i | 62 | i | i
CC(C)C(=O)Nc1ccc(C(=O)Nc2nnc(C(C)(C)C)s2)cc1 | i | i | i | i | i | i
O=C(Nc1cccc2ncccc12)c1ccc(OCc2ccccc2)cc1 | i | i | i | i | i | i
O=C(NCCCn1ccnc1)c1noc2c1CCCC2 | i | i | nt | i | i | i
Cc1cccc(-n2nc3c(c2NC(=O)CCC2CCCCC2)CS(=O)C3)c1C (stereo not given) | i | i | nt | i | i | i
Cc1ccc(Oc2ccc(NC(=O)CCC(=O)OCC(=O)c3cccs3)cc2)cc1C | i | i | nt | i | i | nt
CC(C)(C)c1ccc(C(=O)N/N=C2\C3CN4CCN(C3)CC2(c2ccccc2)C4)cc1 | 98 | i | i | i | i | i
CNc1nc(SC)n(C)c(=O)c1N=O | nt | nt | i | nt | nt | i
O=C(c1ccc(Cl)c(Cl)c1)N(Cc1ccco1)c1ccc(O)cc1 | i | i | i | 70 | i | i
Cc1[nH]c2ccccc2c1C(=O)CCl | i | i | i | 99.0 | i | i
CC(=O)CCC(=O)N1CCCC(CNC(=O)c2ccc(-c3ccccc3)cc2)C1 (stereo not given) | i | i | nt | i | i | i
Cn1c(=O)c2c(=O)cc(NNC(=O)CC#N)[nH]c2n(C)c1=O | i | i | i | i | i | i
Cc1ccc(N(CC(=O)NCc2ccc(F)cc2)S(=O)(=O)c2cccs2)cc1 | i | i | i | 91 | i | nt
Cc1ccc(C2=NN(S(=O)(=O)c3ccccc3)C(c3ccccc3O)C2)cc1 (stereo not given) | 84.1 | i | nt | 97.0 | i | i
Cn1c(CN2CCN(c3cccc(Cl)c3)CC2)nc2ccccc21 | i | i | i | 68 | i | i
O=P(OC1CCCCC1)(OC1CCCCC1)C(O)c1c(Cl)cccc1Cl (stereo not given) | 70.7 | i | nt | 52.7 | i | i
O=C(Oc1c(-c2ccccc2Cl)oc2ccccc2c1=O)c1ccc(Cl)cc1 | i | i | i | 54.9 | i | i
CCOCCCNS(=O)(=O)c1ccc(NC(=O)N2c3ccccc3Sc3ccccc32)cc1 | i | i | i | 99.9 | i | nt
Cc1cnc(C(=O)Nc2cccc(S(=O)(=O)N(C)C)c2)cn1 | i | i | nt | i | i | i
COc1cc(C(Nc2ccccn2)c2ccc3ccc(C)nc3c2O)cc(OC)c1O (stereo not given) | nt | i | nt | 94 | 63 | i
CC(=O)CSc1nnc2c3ccccc3nc(C(C)(C)C)n12 | i | i | nt | i | i | i
CC(=O)N(C)c1ccc(OCC(O)Cn2c3ccc(Cl)cc3c3cc(Cl)ccc32)cc1 (stereo not given) | 77 | i | nt | i | i | i
CCCS(=O)(=O)N1CCN(Cc2ccc3c(c2)c2ccccc2n3CC)CC1 | i | i | nt | 71 | i | i
O=C(CCn1c(=O)c2ccccc2n(CC(=O)NC2CCCC2)c1=O)NCc1ccco1 | i | i | nt | 100 | i | i
